Assay results: ChEMBL document CHEMBL4673192, “Structure-activity relationship studies on 2,5,6-trisubstituted benzimidazoles targeting Mtb-FtsZ as antitubercular agents” (RSC Med Chem, 2021)
Values after ≈ are worked out from the molar mass of the structure shown.

Key:
[1] = Cytotoxicity against human WI-38 cells assessed as reduction in cell viability at 20 uM incubated for 72 hrs by MTT assay relative to control; type: cell-based; conditions: read-out: INH
Method in brief: (§1)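 MTT assay: cells were seeded at 2500/well and attached overnight to 70–90% confluency (HepG2 in RPMI-1640, WI-38 in DMEM, each with 10% FBS). Compound was given at 20 μM final with 0.5% DMSO for 72 h. MTT was applied for 4 h in the dark and the formazan dissolved in DMSO, with OD read at 570 nm. % inhibition is relative to the DMSO control, mean of triplicate.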

[2] = Cytotoxicity against human HepG2 cells assessed as reduction in cell viability at 20 uM incubated for 72 hrs by MTT assay relative to control; type: cell-based; conditions: read-out: INH; method in brief: as §1
[3] = tested on: Mycobacterium tuberculosis; assay: Antitubercular activity against Mycobacterium tuberculosis H37Rv incubated for 6 days by alamar blue assay; type: functional; conditions: 144 h, time 6 day
Method in brief: (§2)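 MABA (protocol A): Mtb H37Rv grown in 7H9 with 10% OADC and 0.05% Tween-80 and used at mid-log phase. Compounds from DMSO stocks were serially diluted 2-fold, and the inoculum was set to OD600 0.005. Plates were incubated 6 days at 37 °C, then Alamar Blue was added for a further 24 h. MIC is the lowest concentration (μg mL−1) preventing the colour change.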

[4] = tested on: Mycobacterium tuberculosis; assay: Antitubercular activity against mid logarithmic stage Mycobacterium tuberculosis H37Rv incubated for 6 days by alamar blue assay; type: functional; conditions: 144 h, time 6 day
Method in brief: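 Protocol B: the mid-log H37Rv culture (OD580 0.4) was diluted 1:100 and mixed with an equal volume of serially diluted compound (DMSO). After 6 days at 37 °C, Alamar blue plus 20% Tween 80 was added. Plates were read 24 h later at 570 nm against a 600 nm reference. Untreated inoculum wells gave the survival-inhibition curve, and rifampicin served as positive control.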

[5] = tested on: Mycobacterium tuberculosis; assay: Antitubercular activity against Mycobacterium tuberculosis H37Rv by microplate alamar blue assay; type: functional; method in brief: as §2
[6] = tested on: Mycobacterium tuberculosis; assay: Antitubercular activity against Mycobacterium tuberculosis H37Rv infected in immune compromised GKO mouse assessed as lung log CFU reduction; type: functional
[7] = tested on: Mycobacterium tuberculosis; assay: Antitubercular activity against Mycobacterium tuberculosis H37Rv infected in immune compromised GKO mouse assessed as spleen log CFU reduction; type: functional
WI-38 = assay: Cytotoxicity against human WI-38 cells assessed as reduction in cell viability incubated for 72 hrs by MTT assay; type: cell-based; conditions: WI-38, 72 h
[8] = Therapeutic index, ratio of IC50 for human WI-38 cells to MIC for Mycobacterium tuberculosis H37Rv; type: toxicity; conditions: read-out: TI

SMILES	MIC99 [3]	other results
CCCCOC(=O)Nc1cc2nc(C(CC)CC)[nH]c2cc1N(C)C	0.078 mg/L (≈ 0.225 µM)	cytotoxicity at 72 h, 20 µM [1]: 77%; cytotoxicity at 72 h, 20 µM [2]: 32%
CCC(CC)c1nc2cc(NC(=O)c3ccccc3)c(N(C)C)cc2[nH]1	1.56 mg/L (≈ 4.45 µM)	–
CCCCOC(=O)Nc1cc2nc(SC3CCCCC3)[nH]c2cc1N(C)C	–	cytotoxicity at 72 h, 20 µM [1]: 87%; cytotoxicity at 72 h, 20 µM [2]: 50%; MIC99 [4]: < 0.0081 mg/L
CCC(CC)c1nc2cc(NC(=O)c3ccc(OC)c(OC)c3)c(N(C)C)cc2[nH]1	12.5 mg/L (≈ 30.4 µM)	–
Cc1ccc(C(=O)Nc2cc3nc(Cc4ccccc4)[nH]c3cc2N(C)C)cc1	1.56 mg/L (≈ 4.06 µM)	–
CN(C)c1cc2[nH]c(C3CCCC3)nc2cc1NC(=O)C1CCC1	> 10 mg/L	–
CN(C)c1cc2[nH]c(C3CCCC3)nc2cc1NC(=O)c1ccc(C(C)(C)C)cc1	0.78 mg/L (≈ 1.93 µM)	–
CCCCOC(=O)Nc1cc2nc(SCc3ccccc3)[nH]c2cc1N(C)C	0.31 mg/L (≈ 0.778 µM)	–
CCCCOC(=O)Nc1cc2nc(SC(C)C)[nH]c2cc1N(C)C	0.31 mg/L (≈ 0.884 µM)	–
CCCCOC(=O)Nc1cc2nc(C3CCCCC3)[nH]c2cc1N(C)C	0.06 mg/L (≈ 0.167 µM)	MIC99 [4]: 0.008 mg/L (≈ 0.0223 µM)
CCCCOC(=O)Nc1cc2nc(CN(C)c3ccccc3)[nH]c2cc1N(C)C	0.16 mg/L (≈ 0.405 µM)	–
CN(C)c1cc2[nH]c(C3CCCC3)nc2cc1NC(=O)c1ccc(F)cc1F	0.625 mg/L (≈ 1.63 µM)	–
CN(C)c1cc2[nH]c(C3CCCC3)nc2cc1NC(=O)C(C)(C)C	50 mg/L (≈ 152 µM)	–
CN(C)c1cc2[nH]c(C3CCOCC3)nc2cc1NC(=O)c1ccc(OC(F)(F)F)cc1F	10 mg/L (≈ 21.4 µM)	–
CCC(CC)c1nc2cc(NC(=O)c3ccc(C)cc3)c(N(C)C)cc2[nH]1	0.5 mg/L (≈ 1.37 µM)	–
CN(C)c1cc2[nH]c(C3CCOCC3)nc2cc1NC(=O)c1ccc(OC(F)(F)F)cc1	> 10 mg/L	–
Cc1ccc(C(=O)Nc2cc3nc(C4CCCC4)[nH]c3cc2N(C)C)cc1	0.625 mg/L (≈ 1.72 µM)	–
CCCCOC(=O)Nc1cc2nc(C(C)C)[nH]c2cc1N(C)C	1.25 mg/L (≈ 3.93 µM)	–
CCCCOC(=O)Nc1cc2nc(SC)[nH]c2cc1N(C)C	9.6 mg/L (≈ 29.8 µM)	MIC99 [4]: 1.28 mg/L (≈ 3.97 µM)

SMILES	MIC99 [3]	other results
CCCCOC(=O)Nc1cc2nc(-c3cccs3)[nH]c2cc1N(C)C	> 10 mg/L	–
CN(C)c1cc2[nH]c(Cc3ccccc3)nc2cc1NC(=O)c1ccc(OC(F)(F)F)cc1	1.25 mg/L (≈ 2.75 µM)	–
COc1ccccc1C(=O)Nc1cc2nc(C3CCCC3)[nH]c2cc1N(C)C	12.5 mg/L (≈ 33 µM)	–
CCCCOC(=O)Nc1cc2nc(C3CCOCC3)[nH]c2cc1N(C)C	> 2.5 mg/L	–
CN(C)c1cc2[nH]c(Cc3ccccc3)nc2cc1NC(=O)c1ccc(C(C)(C)C)cc1	0.33 mg/L (≈ 0.774 µM)	–
CCC(CC)C(=O)Nc1cc2nc(C3CCCC3)[nH]c2cc1N(C)C	> 50 mg/L	–
CN(C)c1cc2[nH]c(CN(C)c3ccccc3)nc2cc1NC(=O)c1ccc(F)cc1F	1.25 mg/L (≈ 2.87 µM)	–
CN(C)c1cc2[nH]c(Cc3ccccc3)nc2cc1NC(=O)c1ccccc1	1.25 mg/L (≈ 3.37 µM)	–
CCCCOC(=O)Nc1cc2nc(C3CCCC3)[nH]c2cc1N(C)C	0.31 mg/L (≈ 0.9 µM)	cytotoxicity at 72 h, 20 µM [1]: 86%; cytotoxicity at 72 h, 20 µM [2]: 42%
CC(C)c1nc2cc(NC(=O)c3ccc(C(C)(C)C)cc3)c(N(C)C)cc2[nH]1	0.78 mg/L (≈ 2.06 µM)	–
COc1ccc(C(=O)Nc2cc3nc(C4CCCC4)[nH]c3cc2N(C)C)cc1	1.25 mg/L (≈ 3.3 µM)	–
COc1ccc(C(=O)Nc2cc3nc(Cc4ccccc4)[nH]c3cc2N(C)C)cc1	1.25 mg/L (≈ 3.12 µM)	–
Cc1ccc(C(=O)Nc2cc3nc(CN(C)c4ccccc4)[nH]c3cc2N(C)C)cc1	1.25 mg/L (≈ 3.02 µM)	–
CCCCOC(=O)Nc1cc2nc(CN3CCOCC3)[nH]c2cc1N(C)C	2.4 mg/L (≈ 6.39 µM)	MIC99 [4]: 1.6 mg/L (≈ 4.26 µM)
CCCCOC(=O)Nc1cc2nc(CN3CCCC3)[nH]c2cc1N(C)C	2.4 mg/L (≈ 6.68 µM)	MIC99 [4]: 1.6 mg/L (≈ 4.45 µM)
CCCc1ccc(C(=O)Nc2cc3nc(CN(C)c4ccccc4)[nH]c3cc2N(C)C)cc1	5 mg/L (≈ 11.3 µM)	–
CCCCOC(=O)Nc1cc2nc(SCC)[nH]c2cc1N(C)C	1.2 mg/L (≈ 3.57 µM)	MIC99 [4]: 0.16 mg/L (≈ 0.476 µM)
CCC(CC)c1nc2cc(NC(=O)c3ccc(F)cc3)c(N(C)C)cc2[nH]1	0.78 mg/L (≈ 2.12 µM)	–
CN(C)c1cc2[nH]c(C3CCCC3)nc2cc1NC(=O)c1ccccc1	1.56 mg/L (≈ 4.48 µM)	–

SMILES	MIC99 [3]	other results
CN(C)c1cc2[nH]c(C3CCCC3)nc2cc1NC(=O)c1ccc(OC(F)(F)F)cc1	1.56 mg/L (≈ 3.61 µM)	–
CN(C)c1cc2[nH]c(C3CCCCC3)nc2cc1NC(=O)c1ccc(OC(F)(F)F)cc1F	0.16 mg/L (≈ 0.344 µM)	MIC [5]: 0.16 mg/L (≈ 0.344 µM); Activity [6]: 5.7 log10CFU; cytotoxicity at 72 h, 20 µM [1]: 78%; cytotoxicity at 72 h, 20 µM [2]: 57%; Activity [7]: 3.9 log10CFU; MIC99 [4]: 0.019 mg/L (≈ 0.0409 µM)
COc1ccc(CC(=O)Nc2cc3nc(CN(C)c4ccccc4)[nH]c3cc2N(C)C)cc1	> 10 mg/L	–
CCCCOC(=O)Nc1cc2nc(SCC3CCCCC3)[nH]c2cc1N(C)C	0.015 mg/L (≈ 0.0371 µM)	IC50 (WI-38): 20 µM; cytotoxicity at 72 h, 20 µM [1]: 52%; cytotoxicity at 72 h, 20 µM [2]: 0%; selectivity ratio [8]: > 100; MIC99 [4]: 0.0039 mg/L (≈ 0.00964 µM)
CCC(CC)C(=O)Nc1cc2nc(Cc3ccccc3)[nH]c2cc1N(C)C	> 10 mg/L	–
CCCCOC(=O)Nc1cc2nc(Cc3ccccc3)[nH]c2cc1N(C)C	< 0.078 mg/L	cytotoxicity at 72 h, 20 µM [1]: 93%; cytotoxicity at 72 h, 20 µM [2]: 80%
CN(C)c1cc2[nH]c(Cc3ccccc3)nc2cc1NC(=O)c1ccc(F)cc1	0.63 mg/L (≈ 1.62 µM)	–
CCC(CC)c1nc2cc(NC(=O)c3ccccc3OC)c(N(C)C)cc2[nH]1	1.56 mg/L (≈ 4.1 µM)	–
CN(C)c1cc2[nH]c(Cc3ccccc3)nc2cc1NC(=O)c1ccc(F)cc1F	0.63 mg/L (≈ 1.55 µM)	–
CCCCOC(=O)Nc1cc2nc(Sc3ccccc3)[nH]c2cc1N(C)C	0.31 mg/L (≈ 0.806 µM)	–
CN(C)c1cc2[nH]c(CN(C)c3ccccc3)nc2cc1NC(=O)c1ccc(OC(F)(F)F)cc1F	0.29 mg/L (≈ 0.578 µM)	cytotoxicity at 72 h, 20 µM [1]: 59%; cytotoxicity at 72 h, 20 µM [2]: 30%; MIC99 [4]: 0.19 mg/L (≈ 0.379 µM)
CN(C)c1cc2[nH]c(C3CCCCC3)nc2cc1NC(=O)c1ccc(C(F)(F)F)cc1F	–	MIC [5]: 0.16 mg/L (≈ 0.357 µM); Activity [6]: 5.7 log10CFU; Activity [7]: 3.9 log10CFU
CCC(CC)c1nc2cc(NC(=O)c3ccc(OC(F)(F)F)cc3)c(N(C)C)cc2[nH]1	0.31 mg/L (≈ 0.714 µM)	–
CCCCOC(=O)Nc1cc2nc(CN(CCC)CCC)[nH]c2cc1N(C)C	0.16 mg/L (≈ 0.411 µM)	cytotoxicity at 72 h, 20 µM [1]: 4%; cytotoxicity at 72 h, 20 µM [2]: 0%
CCCCOC(=O)Nc1cc2nc(CN3CCCCC3)[nH]c2cc1N(C)C	0.14 mg/L (≈ 0.375 µM)	cytotoxicity at 72 h, 20 µM [1]: 60%; cytotoxicity at 72 h, 20 µM [2]: 0%; MIC99 [4]: 0.09 mg/L (≈ 0.241 µM)
CCC(CC)c1nc2cc(NC(=O)c3ccc(F)cc3F)c(N(C)C)cc2[nH]1	0.71 mg/L (≈ 1.84 µM)	–
CN(C)c1cc2[nH]c(C3CCCC3)nc2cc1NC(=O)c1ccc(F)cc1	0.78 mg/L (≈ 2.13 µM)	–
CN(C)c1cc2[nH]c(Cc3ccccc3)nc2cc1NC(=O)C(C)(C)C	> 10 mg/L	–
CN(C)c1cc2[nH]c(CN(C)c3ccccc3)nc2cc1NC(=O)c1ccc(C(C)(C)C)cc1	2.5 mg/L (≈ 5.49 µM)	–
